For data set [1], the target named is T1, Dual specificity protein kinase TTK (Homo sapiens, UniProt P33981).
T1 sequence (P33981 whole entry): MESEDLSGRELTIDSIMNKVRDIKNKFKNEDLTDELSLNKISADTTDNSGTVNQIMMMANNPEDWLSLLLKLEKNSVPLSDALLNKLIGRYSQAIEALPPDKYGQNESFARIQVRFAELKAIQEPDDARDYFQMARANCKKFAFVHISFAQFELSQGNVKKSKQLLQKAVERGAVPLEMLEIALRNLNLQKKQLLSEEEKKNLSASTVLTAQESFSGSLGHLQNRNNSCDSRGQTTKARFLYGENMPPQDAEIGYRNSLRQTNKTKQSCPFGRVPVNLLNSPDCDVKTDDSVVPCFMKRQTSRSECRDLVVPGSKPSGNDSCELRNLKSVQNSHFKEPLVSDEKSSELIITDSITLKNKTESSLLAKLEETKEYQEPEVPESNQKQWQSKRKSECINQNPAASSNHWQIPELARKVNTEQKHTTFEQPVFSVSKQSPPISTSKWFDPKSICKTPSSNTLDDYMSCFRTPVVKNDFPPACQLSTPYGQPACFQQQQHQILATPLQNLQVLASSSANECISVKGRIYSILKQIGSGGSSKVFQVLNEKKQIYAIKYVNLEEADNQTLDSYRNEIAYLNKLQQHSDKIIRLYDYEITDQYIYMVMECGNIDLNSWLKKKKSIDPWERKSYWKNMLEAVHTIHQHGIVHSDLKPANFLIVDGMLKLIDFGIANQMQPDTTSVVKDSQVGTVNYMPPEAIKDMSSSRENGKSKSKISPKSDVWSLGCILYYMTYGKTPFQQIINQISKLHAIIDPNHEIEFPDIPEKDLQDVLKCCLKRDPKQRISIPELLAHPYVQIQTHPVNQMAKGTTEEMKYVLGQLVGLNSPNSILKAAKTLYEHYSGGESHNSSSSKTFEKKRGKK
Description: Inhibition of TTK autophosphorylation in human CAL51 cells by radioimmuno-precipitation assay. It counts as cell-based.

Data set [2] can be described thus: Cmax in CB17 SCID mouse at 30 mg/kg, po. It is filed as ADME, organism-based. Set-up: dose 30 mg/kg, route oral. The following applies: in vivo. The procedure, abridged:
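Oral PK in SCID mice at 30 mg/kg. Compound is formulated either in CMCT (0.5% CMC/0.25% tween-80) or in 5% TPGS, 10% captisol, 50 mM citrate buffer, depending on compound. Cmax and AUC are measured.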

Molecules are shown by their SMILES.

A word on the IC50: it is the point on the concentration scale where inhibition reaches its midpoint. Read a low IC50 as inhibition by little substance. For orientation: Cmax means the highest concentration seen after dosing. Turning to `C[C@@H](Oc1cc(C(=O)N(C)C)ccc1Nc1nc(O[C@H]2CC[C@@](C)(O)CC2)c2c(Cl)c[nH]c2n1)C(F)(F)F`, in data set [1], 9 nM corresponded to half-maximal inhibition (IC50). Further, the Cmax in data set [2] is 5.2 µM.

The values above are taken from ChEMBL document CHEMBL4346709, “Design and Optimization Leading to an Orally Active TTK Protein Kinase Inhibitor with Robust Single Agent Efficacy” (J Med Chem, 2019).
